Reference: ChEMBL document CHEMBL3621200, “Toward the discovery of dual HCMV-VZV inhibitors: Synthesis, structure activity relationship analysis, and cytotoxicity studies of long chained 2-uracil-3-yl-N-(4-phenoxyphenyl)acetamides” (Bioorg Med Chem, 2015)
Activity calls are given as the source filed them. The rule behind the calls is not given here.

Key:
[1] = tested on: Human immunodeficiency virus 2; assay: Antiviral activity against HIV2 ROD infected in human CEM cells assessed as reduction in virus- induced cytopathicity incubated for 4 to 5 days by microscopy based virus syncytium formation assay; assay type: functional, organism-based; conditions: ISOLATE ROD, CCRF-CEM
Summary of the method: (§1)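 CEM cells at ~3 × 10^5 cells/mL, infected with 100 CCID50 of HIV per mL in the presence of compound dilutions. Incubated 4–5 days at 37 °C in humidified CO2. Syncytium (giant cell) formation scored by microscopy.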

[2] = Cytotoxicity against Varicella zoster virus infected HEL cells assessed as alteration of cell morphology incubated for 3 days by microscopy; assay type: cell-based; conditions: human, HEL cells infected with Varicella zoster virus
Summary of the method: (§2)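 Cytotoxicity was given as the minimum cytotoxic concentration (MCC): the compound concentration causing a microscopically detectable change in HEL cell morphology.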

[3] = tested on: Human herpesvirus 2 strain G; assay: Antiviral activity against HSV2 G Lyons; assay type: functional, organism-based
HEL [4] = assay: Cytotoxicity against Varicella zoster virus infected HEL cells assessed as cell growth inhibition incubated for 3 days by coulter counter method; conditions: human, 72 h
Influenza A virus = assay: Antiviral activity against Influenza A virus H1N1; assay type: functional, organism-based
Summary of the method: (§3)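 Confluent cell monolayers (HEL, Vero, HeLa or MDCK) in 96-well plates were infected with 100 CCID50 of virus in the presence of varying compound concentrations. Cytopathicity was scored once it reached completion in untreated infected controls.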

Sindbis virus = assay: Antiviral activity against Sindbis virus; assay type: functional, organism-based
[5] = tested on: Mammalian orthoreovirus 1; assay: Antiviral activity against Reovirus 1; assay type: functional
Influenza B virus = assay: Antiviral activity against Influenza B virus; assay type: functional, organism-based; summary of the method: as §3
HEL [6] = assay: Cytotoxicity against human cytomegalovirus infected HEL cells assessed as cell growth inhibition incubated for 3 days by coulter counter method; assay type: cell-based; conditions: 72 h
Summary of the method: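 HEL cells were seeded at 5 × 10^3 cells/well and left to adhere and proliferate for 24 h, then compound-containing medium was added. After 3 days at 37 °C, cells were counted with a Coulter counter.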

Punta Toro virus = assay: Antiviral activity against Punta Toro virus; assay type: functional, organism-based
[7] = tested on: Vesicular stomatitis virus; assay: Antiviral activity against Vesicular stomatitis virus; assay type: functional, organism-based; summary of the method: as §3
Coxsackievirus B4 = assay: Antiviral activity against Human coxsackievirus B4; assay type: functional, organism-based
Influenza A virus H3N2 = assay: Antiviral activity against Influenza A virus H3N2; assay type: functional, organism-based; summary of the method: as §3
Vaccinia virus = assay: Antiviral activity against Vaccinia virus Lederle; assay type: functional, organism-based; conditions: Orthopoxvirus vaccinia; summary of the method: as §3
Human alphaherpesvirus 1 = assay: Antiviral activity against HSV1 KOS; assay type: functional, organism-based
Summary of the method: (§4)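 Confluent cell monolayers in 96-well plates were inoculated with 100 CCID50 of virus together with varying compound concentrations. Cytopathicity was scored once it reached completion in untreated infected controls.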

[8] = Selectivity index, ratio of CC50 for human cytomegalovirus Davis infected HEL cells to EC50 for human cytomegalovirus Davis; assay type: toxicity, cell-based; conditions: HEL cells infected with human cytomegalovirus Davis, read-out: Ratio CC50/EC50
[9] = tested on: Human immunodeficiency virus 1; assay: Antiviral activity against HIV1 3B infected in human CEM cells assessed as reduction in virus- induced cytopathicity incubated for 4 to 5 days by microscopy based virus syncytium formation assay; assay type: functional, organism-based; conditions: CCRF-CEM; summary of the method: as §1
Human alphaherpesvirus 2 = assay: Antiviral activity against HSV2 Lyons; assay type: functional, organism-based; summary of the method: as §4
[10] = Cytotoxicity against human cytomegalovirus infected HEL cells assessed as alteration of cell morphology incubated for 3 days by microscopy; assay type: cell-based; conditions: HEL cells infected with human cytomegalovirus; summary of the method: as §2
[11] = Selectivity index, ratio of CC50 for human cytomegalovirus AD169 infected HEL cells to EC50 for human cytomegalovirus AD169; assay type: toxicity, cell-based; conditions: HEL cells infected with human cytomegalovirus AD169, read-out: Ratio CC50/EC50
Feline coronavirus = assay: Antiviral activity against Feline coronavirus; assay type: functional, organism-based
Human betaherpesvirus 5 [12] = assay: Antiviral activity against human cytomegalovirus Davis infected in HEL cells assessed as reduction in viral plaque formation; assay type: functional, organism-based; conditions: Human betaherpesvirus 5, Davis
Summary of the method: (§5)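 Confluent HEL fibroblasts were infected with 100 PFU of HCMV in the presence of varying compound concentrations. Plaques were counted once plaque formation was complete in untreated infected controls.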

Human respirovirus 3 = assay: Antiviral activity against Parainfluenza 3 virus; assay type: functional, organism-based
Human betaherpesvirus 5 [13] = assay: Antiviral activity against human cytomegalovirus AD169 infected in HEL cells assessed as reduction in viral plaque formation; assay type: functional, organism-based; conditions: Human betaherpesvirus 5, AD169, HEL; summary of the method: as §5

O=C(Cn1c(=O)ccn(CCCCCOc2ccc(Br)cc2)c1=O)Nc1ccc(Oc2ccccc2)cc1
inhibition [1]: inactive
MCC at 72 h [2]: > 100 µM
inhibition [3]: inactive
CC50 (HEL [4]): 8.7 µM
inhibition (Influenza A virus): inactive
inhibition (Sindbis virus): inactive
inhibition [5]: inactive
inhibition (Influenza B virus): inactive
CC50 (HEL [6]): 8.7 µM
inhibition (Punta Toro virus): inactive
inhibition [7]: inactive
inhibition (Coxsackievirus B4): inactive
inhibition (Influenza A virus H3N2): inactive
inhibition (Vaccinia virus): inactive
inhibition (Human alphaherpesvirus 1): inactive
selectivity ratio [8]: 9
inhibition [9]: inactive
inhibition (Human alphaherpesvirus 2): inactive
MCC at 72 h [10]: 20 µM
selectivity ratio [11]: 9
inhibition (Feline coronavirus): inactive
EC50 (Human betaherpesvirus 5 [12]): 0.97 µM
inhibition (Human respirovirus 3): inactive

O=C(Cn1c(=O)ccn(CCCCCCOc2ccc(Br)cc2)c1=O)Nc1ccc(Oc2ccccc2)cc1
EC50 (Human betaherpesvirus 5 [13]): 0.29 µM
inhibition [1]: inactive
MCC at 72 h [2]: 4 µM
inhibition [3]: inactive
CC50 (HEL [4]): 11.7 µM
inhibition (Influenza A virus): inactive
inhibition (Sindbis virus): inactive
inhibition [5]: inactive
inhibition (Influenza B virus): inactive
CC50 (HEL [6]): 11.7 µM
inhibition (Punta Toro virus): inactive
inhibition [7]: inactive
inhibition (Coxsackievirus B4): inactive
inhibition (Influenza A virus H3N2): inactive
inhibition (Vaccinia virus): inactive
inhibition (Human alphaherpesvirus 1): inactive
inhibition [9]: inactive
inhibition (Human alphaherpesvirus 2): inactive
MCC at 72 h [10]: 4 µM
inhibition (Feline coronavirus): inactive
EC50 (Human betaherpesvirus 5 [12]): 0.2 µM
inhibition (Human respirovirus 3): inactive

CN(C(=O)Cn1c(=O)ccn(CCCCCOc2ccc(Br)cc2)c1=O)c1ccc(Oc2ccccc2)cc1
EC50 (Human betaherpesvirus 5 [13]): 0.98 µM
inhibition [1]: inactive
MCC at 72 h [2]: ≥ 100 µM
inhibition [3]: inactive
CC50 (HEL [4]): 6 µM
inhibition (Influenza A virus): inactive
inhibition (Sindbis virus): inactive
inhibition [5]: inactive
inhibition (Influenza B virus): inactive
CC50 (HEL [6]): 6.1 µM
inhibition (Punta Toro virus): inactive
inhibition [7]: inactive
inhibition (Coxsackievirus B4): inactive
inhibition (Influenza A virus H3N2): inactive
inhibition (Vaccinia virus): inactive
inhibition (Human alphaherpesvirus 1): inactive
inhibition [9]: inactive
inhibition (Human alphaherpesvirus 2): inactive
MCC at 72 h [10]: ≥ 4 µM
inhibition (Feline coronavirus): inactive
EC50 (Human betaherpesvirus 5 [12]): 1.29 µM
inhibition (Human respirovirus 3): inactive

O=C(Cn1c(=O)ccn(CCCOc2ccc(Br)cc2)c1=O)Nc1ccc(Oc2ccccc2)cc1
inhibition [1]: inactive
MCC at 72 h [2]: ≥ 100 µM
inhibition [3]: inactive
CC50 (HEL [4]): 15.2 µM
inhibition (Influenza A virus): inactive
inhibition (Sindbis virus): inactive
inhibition [5]: inactive
inhibition (Influenza B virus): inactive
CC50 (HEL [6]): 15.2 µM
inhibition (Punta Toro virus): inactive
inhibition [7]: inactive
inhibition (Coxsackievirus B4): inactive
inhibition (Influenza A virus H3N2): inactive
inhibition (Vaccinia virus): inactive
inhibition (Human alphaherpesvirus 1): inactive
inhibition [9]: inactive
inhibition (Human alphaherpesvirus 2): inactive
MCC at 72 h [10]: ≥ 100 µM
inhibition (Feline coronavirus): inactive
EC50 (Human betaherpesvirus 5 [12]): 3.9 µM
inhibition (Human respirovirus 3): inactive

O=C(Cn1c(=O)ccn(CCCCCOc2ccc(-c3ccccc3)cc2)c1=O)Nc1ccc(Oc2ccccc2)cc1
EC50 (Human betaherpesvirus 5 [13]): 0.51 µM
inhibition [1]: inactive
MCC at 72 h [2]: 100 µM
inhibition [3]: inactive
inhibition (Influenza A virus): inactive
inhibition (Sindbis virus): inactive
inhibition [5]: inactive
inhibition (Influenza B virus): inactive
CC50 (HEL [6]): 2.8 µM
inhibition (Punta Toro virus): inactive
inhibition [7]: inactive
inhibition (Coxsackievirus B4): inactive
inhibition (Influenza A virus H3N2): inactive
inhibition (Vaccinia virus): inactive
inhibition (Human alphaherpesvirus 1): inactive
inhibition [9]: inactive
inhibition (Human alphaherpesvirus 2): inactive
MCC at 72 h [10]: 20 µM
inhibition (Feline coronavirus): inactive
EC50 (Human betaherpesvirus 5 [12]): 1.04 µM
inhibition (Human respirovirus 3): inactive

O=C(Cn1c(=O)ccn(CCCCCOc2ccc(Br)cc2)c1=O)Nc1ccc(Cc2ccccc2)cc1
EC50 (Human betaherpesvirus 5 [13]): 0.44 µM
inhibition [1]: inactive
MCC at 72 h [2]: ≥ 4 µM
inhibition [3]: inactive
inhibition (Influenza A virus): inactive
inhibition (Sindbis virus): inactive
inhibition [5]: inactive
inhibition (Influenza B virus): inactive
CC50 (HEL [6]): 8.7 µM
inhibition (Punta Toro virus): inactive
inhibition [7]: inactive
inhibition (Coxsackievirus B4): inactive
inhibition (Influenza A virus H3N2): inactive
inhibition (Vaccinia virus): inactive
inhibition (Human alphaherpesvirus 1): inactive
inhibition [9]: inactive
inhibition (Human alphaherpesvirus 2): inactive
MCC at 72 h [10]: 4 µM
inhibition (Feline coronavirus): inactive
EC50 (Human betaherpesvirus 5 [12]): 0.57 µM
inhibition (Human respirovirus 3): inactive

O=C(Cn1c(=O)ccn(CCCCCOc2cccc(Br)c2)c1=O)Nc1ccc(Oc2ccccc2)cc1
EC50 (Human betaherpesvirus 5 [13]): 2 µM
inhibition [1]: inactive
MCC at 72 h [2]: > 100 µM
inhibition [3]: inactive
inhibition (Influenza A virus): inactive
inhibition (Sindbis virus): inactive
inhibition [5]: inactive
inhibition (Influenza B virus): inactive
CC50 (HEL [6]): 6.3 µM
inhibition (Punta Toro virus): inactive
inhibition [7]: inactive
inhibition (Coxsackievirus B4): inactive
inhibition (Influenza A virus H3N2): inactive
inhibition (Vaccinia virus): inactive
inhibition (Human alphaherpesvirus 1): inactive
inhibition [9]: inactive
inhibition (Human alphaherpesvirus 2): inactive
MCC at 72 h [10]: ≥ 100 µM
inhibition (Feline coronavirus): inactive
EC50 (Human betaherpesvirus 5 [12]): 3.1 µM
inhibition (Human respirovirus 3): inactive

O=c1[nH]c(=O)n([C@H]2C[C@H](O)[C@@H](CO)O2)cc1/C=C/Br [BRIVUDINE]
MCC at 72 h [2]: > 300 µM
CC50 (HEL [4]): ≥ 79.3 µM

O=C(Cn1c(=O)ccn(CCCCOc2ccc(Br)cc2)c1=O)Nc1ccc(Oc2ccccc2)cc1
EC50 (Human betaherpesvirus 5 [13]): 1.79 µM
inhibition [1]: inactive
MCC at 72 h [2]: > 100 µM
inhibition [3]: inactive
CC50 (HEL [4]): 7.7 µM
inhibition (Influenza A virus): inactive
inhibition (Sindbis virus): inactive
inhibition [5]: inactive
inhibition (Influenza B virus): inactive
CC50 (HEL [6]): 7.7 µM
inhibition (Punta Toro virus): inactive
inhibition [7]: inactive
inhibition (Coxsackievirus B4): inactive
inhibition (Influenza A virus H3N2): inactive
inhibition (Vaccinia virus): inactive
inhibition (Human alphaherpesvirus 1): inactive
inhibition [9]: inactive
inhibition (Human alphaherpesvirus 2): inactive
MCC at 72 h [10]: ≥ 20 µM
inhibition (Feline coronavirus): inactive
EC50 (Human betaherpesvirus 5 [12]): 1.64 µM
inhibition (Human respirovirus 3): inactive

O=C(Cn1c(=O)ccn(CCCCCCCCOc2ccc(Br)cc2)c1=O)Nc1ccc(Oc2ccccc2)cc1
EC50 (Human betaherpesvirus 5 [13]): < 0.032 µM
inhibition [1]: inactive
MCC at 72 h [2]: 0.8 µM
inhibition [3]: inactive
CC50 (HEL [4]): 11.7 µM
inhibition (Influenza A virus): inactive
inhibition (Sindbis virus): inactive
inhibition [5]: inactive
inhibition (Influenza B virus): inactive
inhibition (Punta Toro virus): inactive
inhibition [7]: inactive
inhibition (Coxsackievirus B4): inactive
inhibition (Influenza A virus H3N2): inactive
inhibition (Vaccinia virus): inactive
inhibition (Human alphaherpesvirus 1): inactive
inhibition [9]: inactive
inhibition (Human alphaherpesvirus 2): inactive
MCC at 72 h [10]: ≥ 0.16 µM
inhibition (Feline coronavirus): inactive
EC50 (Human betaherpesvirus 5 [12]): < 0.032 µM
inhibition (Human respirovirus 3): inactive

O=C(Cn1c(=O)ccn(CCCCCOc2ccccc2)c1=O)Nc1ccc(Oc2ccccc2)cc1
EC50 (Human betaherpesvirus 5 [13]): 3.6 µM
inhibition [1]: inactive
MCC at 72 h [2]: > 100 µM
inhibition [3]: inactive
inhibition (Influenza A virus): inactive
inhibition (Sindbis virus): inactive
inhibition [5]: inactive
inhibition (Influenza B virus): inactive
CC50 (HEL [6]): 5.4 µM
inhibition (Punta Toro virus): inactive
inhibition [7]: inactive
inhibition (Coxsackievirus B4): inactive
inhibition (Influenza A virus H3N2): inactive
inhibition (Vaccinia virus): inactive
inhibition (Human alphaherpesvirus 1): inactive
inhibition [9]: inactive
inhibition (Human alphaherpesvirus 2): inactive
MCC at 72 h [10]: ≥ 20 µM
inhibition (Feline coronavirus): inactive
EC50 (Human betaherpesvirus 5 [12]): 4 µM
inhibition (Human respirovirus 3): inactive
